Assay results taken from ChEMBL document CHEMBL1641377, “Discovery of novel, potent, selective, and orally active human glucagon receptor antagonists containing a pyrazole core” (Bioorg Med Chem Lett, 2011).
The source made the active and inactive calls. The rule behind the calls is not given here.

What was measured:
[1] = molecular target: T1, Gastric inhibitory polypeptide receptor (Homo sapiens) (UniProt P48546); assay: Antagonist activity at human GIPR expressed in CHO cells assessed as inhibition of glucagon-induced cAMP accumulation at 10 uM; assay type: functional, cell-based
T1 sequence (whole entry): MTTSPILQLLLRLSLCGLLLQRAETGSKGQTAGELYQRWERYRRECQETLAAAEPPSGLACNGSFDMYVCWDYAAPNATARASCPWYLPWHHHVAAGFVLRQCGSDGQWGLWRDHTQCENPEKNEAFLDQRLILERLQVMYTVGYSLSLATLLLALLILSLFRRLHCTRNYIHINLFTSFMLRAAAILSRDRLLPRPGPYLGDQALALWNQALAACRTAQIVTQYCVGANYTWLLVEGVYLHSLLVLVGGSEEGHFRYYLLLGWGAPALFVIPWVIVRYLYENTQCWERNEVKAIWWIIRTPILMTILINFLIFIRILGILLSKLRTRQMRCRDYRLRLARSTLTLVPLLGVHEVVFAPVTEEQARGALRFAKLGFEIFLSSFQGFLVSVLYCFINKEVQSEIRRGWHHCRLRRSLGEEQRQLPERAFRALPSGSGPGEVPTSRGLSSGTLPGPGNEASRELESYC

Glucagon receptor [2] = molecular target: T2, Glucagon receptor (Homo sapiens, UniProt P47871); assay: Displacement of [125I]glucagon from human GCGR expressed in CHO cells; assay type: cell-based
Method in brief: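 Binding inhibition of 125I-glucagon to human GCGR expressed in CHO cell membranes; IC50 reported, n given where replicated.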

[3] = molecular target: T3, Gastric inhibitory polypeptide receptor (Homo sapiens, UniProt P48546); assay: Antagonist activity at human GIPR expressed in CHO cells assessed as inhibition of glucagon-induced cAMP accumulation; assay type: functional, cell-based
T3 sequence (P48546 whole entry): T1 sequence (whole entry)

Glucagon receptor [4] = molecular target: T2, Glucagon receptor; assay: Antagonist activity at human GCGR expressed in CHO cells assessed as inhibition of glucagon-induced cAMP accumulation; assay type: functional, cell-based
Method in brief: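 Inhibition of glucagon-induced cAMP accumulation in CHO cells transfected with human GCGR; IC50 derived, n given where replicated.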

Mus musculus [5] = assay: Antidiabetic activity in transgenic mouse expressing human GCGR assessed as inhibition of glucagon-induced blood glucose excursion at 30 mg/kg, po administered 60 mins before glucagon challenge measured after 48 mins; assay type: functional, organism-based; design: dose 30 mg/kg
Method in brief: (§1)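 hGCGR transgenic mice (only functional receptor is human GCGR), 9 per group, given compound orally, then glucagon 15 µg/kg IP 60 min later (one arm dosed 30 mpk three hours before challenge); blood glucose monitored at 12, 24, 36 and 48 min after glucagon.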

Mus musculus [6] = assay: Antidiabetic activity in transgenic mouse expressing human GCGR assessed as inhibition of glucagon-induced blood glucose excursion at 10 mg/kg, po administered 60 mins before glucagon challenge measured after 48 mins; assay type: functional, organism-based; design: dose 10 mg/kg; method in brief: as §1
[7] = Blood clearance in po dosed mouse; assay type: ADME, organism-based
[8] = Half life in po dosed mouse; assay type: ADME, organism-based; details: in vivo
Mus musculus [9] = assay: Dose normalized AUC in po dosed mouse; assay type: ADME, organism-based; details: in vivo

T2 sequence (P47871 whole entry): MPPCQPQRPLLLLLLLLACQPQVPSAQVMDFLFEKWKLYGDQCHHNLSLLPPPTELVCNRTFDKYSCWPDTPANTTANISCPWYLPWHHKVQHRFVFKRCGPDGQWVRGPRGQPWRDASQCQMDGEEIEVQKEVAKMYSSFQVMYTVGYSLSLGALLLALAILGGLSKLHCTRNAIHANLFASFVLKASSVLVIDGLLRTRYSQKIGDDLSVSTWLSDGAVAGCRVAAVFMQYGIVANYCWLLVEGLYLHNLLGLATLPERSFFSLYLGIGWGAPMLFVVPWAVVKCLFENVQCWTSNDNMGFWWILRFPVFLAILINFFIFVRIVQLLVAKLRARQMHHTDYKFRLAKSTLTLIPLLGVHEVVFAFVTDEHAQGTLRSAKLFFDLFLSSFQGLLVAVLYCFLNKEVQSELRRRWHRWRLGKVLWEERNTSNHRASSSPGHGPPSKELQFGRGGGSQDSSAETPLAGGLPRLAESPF

| SMILES | inhibition [1] [%] | IC50 (Glucagon receptor [2]) [nM] | IC50 [3] [nM] | further results |
| --- | --- | --- | --- | --- |
| O=C(O)CCNC(=O)c1ccc(Cc2cn(-c3ccc(OC(F)(F)F)cc3)nc2C2CCCCC2)cc1 | – | 1200 | 7400 | – |
| O=C(Nc1nn[nH]n1)c1ccc(Cc2cc(-c3ccc(OC(F)(F)F)cc3)n(C3CCCCC3)n2)cc1 | 50 | 2900 | – | – |
| O=C(Nc1nn[nH]n1)c1cccc(Cn2nc(-c3ccc(OC(F)(F)F)cc3)cc2-c2ccc(OC(F)(F)F)cc2)c1 | 2 | 1100 | – | – |
| O=C(Nc1nnn[nH]1)c1ccc(Cc2cn(-c3ccc(OC(F)(F)F)cc3)nc2C2CCCCC2)cc1 | – | 5300 | > 10000 | – |
| O=C(Nc1nn[nH]n1)c1ccc(Cn2nc(-c3ccc(OC(F)(F)F)cc3)cc2-c2ccc(OC(F)(F)F)cc2)cc1 | 46 | 43 | – | IC50 (Glucagon receptor [4]): 47 nM; inhibition (Mus musculus [5]): Active; inhibition (Mus musculus [6]): Active |
| O=C(NCc1nnn[nH]1)c1ccc(Cn2nc(-c3cc(Cl)cc(Cl)c3)cc2-c2ccc(OC(F)(F)F)cc2)cc1 | – | 120 | > 10000 | – |
| CC(C)(C)[C@H]1CC[C@H](c2cc(-c3ccc(OC(F)(F)F)cc3)nn2Cc2ccc(C(=O)Nc3nnn[nH]3)cc2)CC1 | – | 63 | 5700 | IC50 (Glucagon receptor [4]): 170 nM |
| O=C(Nc1nnn[nH]1)c1ccc(Cn2nc(-c3ccc(OC(F)(F)F)cc3)cc2-c2cc(Cl)cc(Cl)c2)cc1 | – | 36 | 3000 | IC50 (Glucagon receptor [4]): 35 nM |
| O=C(O)CCNC(=O)c1ccc(Cc2cc(-c3ccc(OC(F)(F)F)cc3)n(C3CCCCC3)n2)cc1 | – | 1700 | – | – |
| O=C(Nc1nn[nH]n1)c1ccc(Cn2nc(C3CCCCC3)cc2-c2ccc(OC(F)(F)F)cc2)cc1 | – | 810 | 910 | – |
| O=C(Nc1nn[nH]n1)c1ccc(Cc2cc(-c3ccc(OC(F)(F)F)cc3)nn2C2CCCCC2)cc1 | 42 | 4200 | – | – |
| CC(C)(C)[C@H]1CC[C@H](N(Cc2ccc(C(=O)NCCC(=O)O)cc2)C(=O)Nc2ccc(OC(F)(F)F)cc2)CC1 | – | 21 | 1300 | IC50 (Glucagon receptor [4]): 140 nM |
| O=C(O)CNC(=O)c1cccc(Cn2nc(-c3ccc(OC(F)(F)F)cc3)cc2-c2ccc(OC(F)(F)F)cc2)c1 | 34 | 2900 | – | – |
| O=C(Nc1nn[nH]n1)c1ccc(Cn2nc(-c3cc(Cl)cc(Cl)c3)cc2-c2ccc(OC(F)(F)F)cc2)cc1 | – | – | – | inhibition (Mus musculus [5]): Active; inhibition (Mus musculus [6]): inactive |
| CC(C)(C)[C@H]1CC[C@H](c2cc(-c3ccc(OC(F)(F)F)cc3)nn2Cc2ccc(C(=O)Nc3nn[nH]n3)cc2)CC1 | – | – | – | inhibition (Mus musculus [5]): Active; inhibition (Mus musculus [6]): Active |
| O=C(NC[C@@H](O)C(=O)O)c1ccc(Cn2nc(-c3cc(Cl)cc(Cl)c3)cc2-c2ccc(OC(F)(F)F)cc2)cc1 | – | 28 | > 25000 | – |
| CC(c1ccc(C(=O)Nc2nnn[nH]2)cc1)n1nc(-c2ccc(OC(F)(F)F)cc2)cc1-c1ccc(OC(F)(F)F)cc1 (stereo unspecified) | – | 130 | 6000 | – |
| O=C(O)CCNC(=O)c1ccc(Cc2cc(-c3ccc(OC(F)(F)F)cc3)nn2C2CCCCC2)cc1 | 39 | 2900 | – | – |
| O=C(Nc1nnn[nH]1)c1ccc(Cn2nc(-c3cc(Cl)cc(Cl)c3)cc2-c2ccc(OC(F)(F)F)cc2)cc1 | – | 39 | 7100 | IC50 (Glucagon receptor [4]): 44 nM |
| CC(C)(C)[C@H]1CC[C@H](N(Cc2ccc(C(=O)Nc3nn[nH]n3)cc2)C(=O)Nc2ccc(OC(F)(F)F)cc2)CC1 | – | 3.2 | 45 | IC50 (Glucagon receptor [4]): 46 nM |
| O=C(O)CCNC(=O)c1ccc(Cc2cnn(-c3ccc(OC(F)(F)F)cc3)c2C2CCCCC2)cc1 | – | 7200 | > 25000 | – |
| O=C(Nc1nn[nH]n1)c1ccc(Cn2nc(-c3ccc(OC(F)(F)F)cc3)cc2C2CCCCC2)cc1 | – | 120 | 2100 | IC50 (Glucagon receptor [4]): 160 nM; CL/F [7]: 8.2 mL/min/kg; half-life [8]: 2.7 h; AUC (Mus musculus [9]): 1.5 µM·kg·h/mg |
| O=C(NCc1nn[nH]n1)c1ccc(Cn2nc(-c3cc(Cl)cc(Cl)c3)cc2-c2ccc(OC(F)(F)F)cc2)cc1 | – | – | – | inhibition (Mus musculus [6]): inactive |
| O=C(Nc1nn[nH]n1)c1ccc(Cc2cnn(-c3ccc(OC(F)(F)F)cc3)c2C2CCCCC2)cc1 | – | 16000 | > 20000 | – |
| CC(c1ccc(Cl)cc1)c1cc(-c2ccc(OC(F)(F)F)cc2)n(Cc2ccc(C(=O)Nc3nn[nH]n3)cc2)n1 (stereo unspecified) | 20 | 430 | – | – |
| O=C(O)CCNC(=O)c1ccc(Cn2nc(-c3ccc(OC(F)(F)F)cc3)cc2C2CCCCC2)cc1 | – | 3800 | 2800 | – |
| CC(c1ccc(Cl)cc1)c1cc(-c2ccc(OC(F)(F)F)cc2)nn1Cc1ccc(C(=O)Nc2nn[nH]n2)cc1 (stereo unspecified) | 21 | 520 | – | – |
| CC(C)(C)[C@H]1CC[C@H](c2cc(-c3ccc(OC(F)(F)F)cc3)nn2Cc2ccc(C(=O)NCCC(=O)O)cc2)CC1 | 6 | 480 | – | – |

More lines, main results first:

| inhibition [1] [%] | IC50 (Glucagon receptor [2]) [nM] | IC50 [3] [nM] | SMILES | further results |
| --- | --- | --- | --- | --- |
| 36 | – | – | CS(=O)(=O)c1ccc(-c2cc(-c3ccc(OC(F)(F)F)cc3)nn2Cc2ccc(C(=O)Nc3nn[nH]n3)cc2)cc1 | – |
| 21 | 95 | – | O=C(O)CCNC(=O)c1ccc(Cn2nc(-c3ccc(OC(F)(F)F)cc3)cc2-c2cc(Cl)cc(Cl)c2)cc1 | IC50 (Glucagon receptor [4]): 230 nM |
| 45 | – | – | CS(=O)(=O)c1ccc(-c2cc(-c3ccc(OC(F)(F)F)cc3)n(Cc3ccc(C(=O)Nc4nn[nH]n4)cc3)n2)cc1 | – |
| 9 | 7200 | – | CN(CCC(=O)O)C(=O)c1ccc(Cn2nc(-c3ccc(OC(F)(F)F)cc3)cc2-c2ccc(OC(F)(F)F)cc2)cc1 | – |
| – | 490 | – | O=C(O)CCNC(=O)c1ccc(Cn2nc(-c3ccc(OC(F)(F)F)cc3)cc2-c2ccc(OC(F)(F)F)cc2)cc1 | IC50 (Glucagon receptor [4]): 370 nM |
| 46 | 250 | – | CC(c1ccc(C(=O)NCCC(=O)O)cc1)n1nc(-c2ccc(OC(F)(F)F)cc2)cc1-c1ccc(OC(F)(F)F)cc1 (stereo unspecified) | – |
| 22 | 730 | – | CC(c1ccc(Cl)cc1)c1cc(-c2ccc(OC(F)(F)F)cc2)nn1Cc1ccc(C(=O)NCCC(=O)O)cc1 (stereo unspecified) | – |
| – | 220 | – | CS(=O)(=O)c1ccc(-c2cc(-c3ccc(OC(F)(F)F)cc3)nn2Cc2ccc(C(=O)Nc3nnn[nH]3)cc2)cc1 | – |
| 43 | 2700 | – | CS(=O)(=O)c1ccc(-c2cc(-c3ccc(OC(F)(F)F)cc3)n(Cc3ccc(C(=O)NCCC(=O)O)cc3)n2)cc1 | – |
| -3 | 3000 | – | O=C(O)CNC(=O)c1ccc(Cn2nc(-c3ccc(OC(F)(F)F)cc3)cc2-c2ccc(OC(F)(F)F)cc2)cc1 | IC50 (Glucagon receptor [4]): 1300 nM |
| 0 | 2400 | – | CC(c1ccc(Cl)cc1)c1cc(-c2ccc(OC(F)(F)F)cc2)n(Cc2ccc(C(=O)NCCC(=O)O)cc2)n1 (stereo unspecified) | – |
| 15 | 1100 | – | O=C(O)CCCNC(=O)c1ccc(Cn2nc(-c3ccc(OC(F)(F)F)cc3)cc2-c2ccc(OC(F)(F)F)cc2)cc1 | – |
| – | 570 | – | CS(=O)(=O)c1ccc(-c2cc(-c3ccc(OC(F)(F)F)cc3)n(Cc3ccc(C(=O)Nc4nnn[nH]4)cc3)n2)cc1 | – |
| 49 | 1100 | – | O=C(O)CCCNC(=O)c1cccc(Cn2nc(-c3ccc(OC(F)(F)F)cc3)cc2-c2ccc(OC(F)(F)F)cc2)c1 | – |
| 73 | 330 | – | O=C(O)CCNC(=O)c1cccc(Cn2nc(-c3ccc(OC(F)(F)F)cc3)cc2-c2ccc(OC(F)(F)F)cc2)c1 | – |
| 31 | 1200 | – | CS(=O)(=O)c1ccc(-c2cc(-c3ccc(OC(F)(F)F)cc3)nn2Cc2ccc(C(=O)NCCC(=O)O)cc2)cc1 | – |
